Measurements published in PubChem BioAssay AID651575 (The Scripps Research Institute Molecular Screening Center, 2012).

These compounds were tested on Huh-7.5 HCV J6/JFH-1 infection, RT-qPCR viral RNA, 48 h (assay: blockade of HCV J6/JFH-1 infection of hepatoma cells – cell-based, RT-qPCR viral RNA, Huh-7.5, powder samples, counter-screen for HCV core dimerization inhibitor project, late-stage follow-up (AID 651575)).
Outline: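 Test system: Huh-7.5 cells infected with HCV genotype 2a J6/JFH-1. Reagent: HCV 2a J6/JFH-1 virus added together with compound. Incubation: 24 h infection with compound, then 48 h compound. Measured by: Taqman real-time RT-qPCR of HCV RNA, Ct values. Measure: IC50 from sigmoidal fit of percent inhibition.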
Work on `Cc1ccc(Cc2c(C)nc3nc(SCC(=O)NCCN4CCCN(S(C)(=O)=O)CC4)nn3c2C)cc1` yielded an IC50 of 1240 nM.
`Cc1ccc(Cc2c(C)nc3nc(SCC(=O)NCCN4CCCN(S(=O)(=O)c5ccccc5)CC4)nn3c2C)cc1` was tested, and the IC50 was 665 nM.
Work on `Cc1ccc(Cc2c(C)nc3nc(SCC(=O)NCCN4CCCCCC4)nn3c2C)cc1` yielded an IC50 of 191 nM.
`Cc1ccc(Cc2c(C)nc3nc(SCC(=O)NCCN4CCN(CCc5ccccc5)CC4)nn3c2C)cc1` was tested, and the IC50 was 294 nM.
Work on `Cc1ccc(Cc2c(C)nc3nc(SCC(=O)NCCN4CCOCC4)nn3c2C)cc1` yielded an IC50 of 312 nM.
`Cc1ccc(Cc2c(CCc3ccccc3)nc3nc(SC(Cc4ccccc4)C(=O)NCCN4CCOCC4)nn3c2C)cc1` (centres undefined) showed an IC50 of 286 nM.
`Cc1ccc(Cc2c(C)nc3nc(SCC(=O)NCCN4CCNCC4)nn3c2C)cc1` showed an IC50 of 2 nM.
With `Cc1ccc(Cc2c(C)nc3nc(SCC(=O)NCCN4CCN(Cc5ccc(F)cc5)CC4)nn3c2C)cc1` the IC50 was 32 nM.
`Cc1ccc(Cc2c(C)nc3nc(SCC(=O)NCCN4CCCN(S(=O)(=O)c5ccc(C)cc5)CC4)nn3c2C)cc1` gave an IC50 of 4 nM.
